# Source: ChEMBL document CHEMBL1153035, “Desmethoxymajusculamide C, a cyanobacterial depsipeptide with potent cytotoxicity in both cyclic and ring-opened forms” (J Nat Prod, 2009)
# pIC50: −log10 of the molar value. Activity calls are given as the source filed them. No cut-off for these calls is given here. Starred links: 1 amine or outer side, 2 acyl side, 3 side chain; linkers in the order of their positions; H or OH if unused. Non-standard residues stand in square brackets, D forms with d. Residues, ends and D or L forms follow the SMILES beside them. *: point of attachment. X1 = CC[C@H](C)[C@H](OC(=O)[C@@H](C)[C@@H](CC)N[*:1])C(=O)[*:2]; Pentanoyl(2S-OH,3S-Me) = CC[C@H](C)[C@H](O)C(=O)*; X2 = C[C@H](N[*:1])C(=O)C(C)(C)C(=O)[*:2]; NMeF = CN[C@@H](Cc1ccccc1)C(=O)O; NMeI = CC[C@H](C)[C@H](NC)C(=O)O; X3 = CC[C@@H](N*)[C@H](C)C(=O)O; NMeV = CN[C@H](C(=O)O)C(C)C
# Tests used:
# [1] = test system: MDA-MB-435; assay: Selectivity ratio, IC50 for human MDA-MB-435 cells to IC50 for human HCT116 cells; format: functional
# [2] = test system: HCT-116; assay: Selectivity ratio, IC50 for human H460 cells to IC50 for human HCT116 cells; format: functional
# [3] = test system: A10; assay: Effect on actin cytoskeleton in rat A10 cells assessed as loss of F-actin filament at 52 nM by TRITC-phalloidin staining; format: functional, cell-based
# Procedure, shortened: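 A-10 cells on glass coverslips in BME + 10% fetal calf serum, exposed 24 h, then fixed with 3% paraformaldehyde, permeabilized with 0.2% Triton X-100, and reduced with NaBH4. Stained 45 min with 100 nM TRITC-phalloidin plus DAPI. F-actin examined by fluorescence microscopy against vehicle-treated control.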
# [4] = Cytotoxicity against mouse Neuro2a cells after 24 hrs; format: functional, cell-based; details: N2a
# [5] = test system: NCI-H460; assay: Cytotoxicity against human H460 cells after 24 hrs; format: functional, cell-based; details: NCI-H460, 24 h
# [6] = Selectivity ratio, IC50 for […] cells to IC50 for human HCT116 cells; format: functional
# [7] = test system: HCT-116; assay: Cytotoxicity against human HCT116 cells after 120 hrs; details: HCT-116, 120 h
# [8] = test system: MDA-MB-435; assay: Cytotoxicity against human MDA-MB-435 cells after 24 hrs; format: functional, cell-based; details: MDA-MB-435, 24 h
# [9] = test system: HCT-116; assay: Cytotoxicity against human HCT116 cells assessed as clonogenic concentration required for 10% surviving fraction after 7 days; format: functional
# Procedure, shortened: (§1)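 HCT-116 cells seeded at 200 or 20,000 per 60 mm dish in RPMI + 10% FBS. Drug added at a final top concentration of 10 µg/mL (10.5 µM) with 10-fold dilutions, for 2 h or 24 h then replaced by drug-free medium, or left continuously (168 h). After 7 days, colonies stained with methylene blue; colonies of ≥50 cells counted and normalized to untreated control.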
# [10] = Toxicity in human HCT116 cells xenografted in SCID mouse assessed as maximum tolerated dose; format: organism-based, HCT-116; details: in vivo, read-out: Activity
# [11] = test system: HCT-116; assay: Antitumor activity against human HCT116 cells xenografted in SCID mouse assessed as tumor growth rate at 0.31 mg/kg, iv dosed daily for 5 days relative to control; format: functional, organism-based; design: dose 0.31 mg/kg
# Procedure, shortened: (§2)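 HCT-116 tumor cells from tissue, 10^6 implanted subcutaneously into pooled SCID mice (>17 g, weights within 5 g), 5 per group. Starting 1 day after inoculation, bolus tail-vein iv daily for 5 days. Vehicle: DMSO stock diluted 1:1 with Cremophor-propylene glycol (40:60), then ≥10-fold with saline. Minimum %T/C reported; sacrifice at day 30.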
# [12] = test system: HCT-116; assay: Cytotoxicity against human HCT116 cells assessed as clonogenic concentration required for 10% surviving fraction after 2 hrs; format: functional; procedure, shortened: as §1
# [13] = test system: HCT-116; assay: Cytotoxicity against human HCT116 cells assessed as clonogenic concentration required for 10% surviving fraction after 24 hrs; format: functional; procedure, shortened: as §1
# [14] = test system: HCT-116; assay: Antitumor activity against human HCT116 cells xenografted in SCID mouse at 0.62 mg/kg, iv daily for 5 days relative to control; format: functional, organism-based; design: dose 0.62 mg/kg; procedure, shortened: as §2
smiles,measurement,setting,value
"CC[C@H](C)[C@H](O)C(=O)NCC(=O)N(C)[C@H](C(=O)NCC(=O)N(C)[C@H](C(=O)N(C)[C@@H](Cc1ccccc1)C(=O)N[C@@H](C)C(=O)C(C)(C)C(=O)N[C@@H](C)C(=O)N[C@H](CC)[C@H](C)C(=O)O)C(C)C)[C@@H](C)CC ({Pentanoyl(2S-OH,3S-Me)}-G[NMeI]G[NMeV][NMeF][X2]A-X3)",Ratio IC50,[1],14
same,Ratio IC50,[2],5
same,Activity,[3],Active
same,pIC50,[4],< 6.00
same,pIC50,[5],7.03
same,Ratio IC50,[6],10
same,pIC50,[7],7.80
same,pIC50,[8],6.64
CC[C@H](C)[C@@H]1OC(=O)[C@@H](C)[C@@H](CC)NC(=O)[C@H](C)NC(=O)C(C)(C)C(=O)[C@H](C)NC(=O)[C@H](Cc2ccccc2)N(C)C(=O)[C@H](C(C)C)N(C)C(=O)CNC(=O)[C@H]([C@@H](C)CC)N(C)C(=O)CNC1=O [DESMETHOXYMAJUSCULAMIDE C] (cyclo(A[X1]G[NMeI]G[NMeV][NMeF][X2])),Ratio IC50,[1],11
same,Activity,[9],2.1 nM
same,MTD,[10],2.5 mg/kg
same,Ratio IC50,[2],5
same,Activity,[3],Active
same,pIC50,[4],< 6.00
same,Activity,[11],Active
same,pIC50,[5],7.20
same,Ratio IC50,[6],10
same,pIC50,[7],7.70
same,Activity,[12],>10.5 µM
same,Activity,[13],>10.5 µM
same,Activity,[14],Active
same,pIC50,[8],6.66
